# ChEMBL document CHEMBL3351600, “Sulfur, selenium and tellurium pseudopeptides: synthesis and biological evaluation” (Bioorg Med Chem, 2014)
# Experiments:
# [1] = tested on: Micrococcus luteus; test: Antimicrobial activity against Micrococcus luteus assessed as inhibition at 20 ug/6 mm disk after 1 to 2 days by agar diffusion assay; assay type: functional
# Method in brief: (§1)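 Standard agar diffusion: 6-mm paper disks loaded with 20 µg of compound were placed on inoculated plates. Inhibition-zone diameter (mm) was read after 1 and 2 days of growth.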
# [2] = tested on: Candida albicans; test: Antimicrobial activity against Candida albicans assessed as inhibition at 20 ug/6 mm disk after 1 to 2 days by agar diffusion assay; assay type: functional; method in brief: as §1
# [3] = tested on: MDA-MB-231; test: Growth inhibition of human MDA-MB-231 cells after 48 hrs; assay type: functional; conditions: MDA-MB-231, 48 h
# Method in brief: (§2)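 NCI-60 human tumour cell line panel screen run at the US National Cancer Institute under its standard cytotoxicity protocol. It covers leukaemia, NSCLC, colon, CNS, melanoma, ovarian, renal, prostate and breast lines. An initial single-dose test was followed by five-dose testing with 48 h compound exposure.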
# [4] = Lipophilicity, log K of the compound by HPLC analysis
# [5] = tested on: NCI-H460; test: Growth inhibition of human NCI-H460 cells after 48 hrs; assay type: functional; conditions: NCI-H460, 48 h; method in brief: as §2
# [6] = tested on: U-251; test: Growth inhibition of human U251 cells after 48 hrs; assay type: functional; conditions: U-251, 48 h
# Method in brief: (§3)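 Run by the NCI 58-cell-line screen under its standard cytotoxicity protocol. Compounds were first tested at a single dose, then at five doses. Cells were exposed to compound for 48 h.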
# [7] = tested on: M14; test: Growth inhibition of human M14 cells after 48 hrs; assay type: functional; conditions: M14, 48 h; method in brief: as §2
# [8] = tested on: HOP-62; test: Growth inhibition of human HOP62 cells after 48 hrs; assay type: functional; conditions: HOP-62, 48 h; method in brief: as §2
# [9] = Growth inhibition of human OVCAR5 cells after 48 hrs; assay type: functional; conditions: OVCAR-5, 48 h; method in brief: as §2
# [10] = tested on: Aspergillus niger; test: Antimicrobial activity against Aspergillus niger assessed as inhibition at 20 ug/6 mm disk after 1 to 2 days by agar diffusion assay; assay type: functional; method in brief: as §1
# [11] = tested on: TK-10; test: Growth inhibition of human TK10 cells after 48 hrs; assay type: functional; conditions: TK-10, 48 h; method in brief: as §3
# [12] = tested on: Klebsiella pneumoniae; test: Antimicrobial activity against Klebsiella pneumoniae assessed as inhibition at 20 ug/6 mm disk after 1 to 2 days by agar diffusion assay; assay type: functional; method in brief: as §1
# [13] = tested on: Pseudomonas aeruginosa; test: Antimicrobial activity against Pseudomonas aeruginosa assessed as inhibition at 20 ug/6 mm disk after 1 to 2 days by agar diffusion assay; assay type: functional; method in brief: as §1
# [14] = Growth inhibition of human PC3 cells after 48 hrs; assay type: functional; conditions: PC-3, 48 h; method in brief: as §2
# [15] = tested on: A549; test: Growth inhibition of human A549/ATCC cells after 48 hrs; assay type: functional; conditions: A549, 48 h; method in brief: as §2
# [16] = tested on: NCI-H522; test: Growth inhibition of human NCI-H522 cells after 48 hrs; assay type: functional; conditions: NCI-H522, 48 h; method in brief: as §2
# [17] = tested on: Mycolicibacterium phlei; test: Antimicrobial activity against Mycobacterium phlei assessed as inhibition at 20 ug/6 mm disk after 1 to 2 days by agar diffusion assay; assay type: functional; method in brief: as §1
# [18] = tested on: HL-60(TB); test: Growth inhibition of human HL-60(TB) cells after 48 hrs; assay type: functional; conditions: HL-60, 48 h; method in brief: as §2
# [19] = Growth inhibition of human OVCAR3 cells after 48 hrs; assay type: functional; conditions: OVCAR-3, 48 h; method in brief: as §2
# [20] = Growth inhibition of human HCT15 cells after 48 hrs; assay type: functional; conditions: HCT-15, 48 h; method in brief: as §2
# [21] = Growth inhibition of human UACC62 cells after 48 hrs; assay type: functional; conditions: UACC-62, 48 h; method in brief: as §3
# [22] = Growth inhibition of human COLO205 cells after 48 hrs; assay type: functional; conditions: COLO 205, 48 h; method in brief: as §2
# [23] = Growth inhibition of human HCT116 cells after 48 hrs; assay type: functional; conditions: HCT-116, 48 h; method in brief: as §2
# [24] = tested on: A-431; test: Cytotoxicity against human A431 cells assessed as cell viability after 24 hrs incubation by MTT assay; assay type: functional, cell-based; conditions: A-431, 24 h
# Method in brief: (§4)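 Cell lines came from DSMZ; primary human fibroblasts served as non-cancer controls. Cells were grown in medium with 10% FCS, seeded at 50,000 cells/ml, and grown 2 days at 37 °C, 10% CO2. Serial dilutions were then added for 24 h. MTT (final 0.5 mg/ml) was added for 2 h. Formazan was pelleted, PBS-washed, dissolved in isopropanol/0.4% HCl and read at 590 nm. Two parallel experiments were run. IC50 was taken as the concentration giving 50% of untreated-control absorbance.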
# [25] = tested on: NCI-H23; test: Growth inhibition of human NCI-H23 cells after 48 hrs; assay type: functional; conditions: NCI-H23, 48 h; method in brief: as §2
# [26] = tested on: SK-MEL-2; test: Growth inhibition of human SK-MEL-2 cells after 48 hrs; assay type: functional; conditions: SK-MEL-2, 48 h; method in brief: as §2
# [27] = Cytotoxicity against human fibroblasts assessed as cell viability after 24 hrs incubation by MTT assay; assay type: cell-based; conditions: Fibroblast; method in brief: as §4
# [28] = tested on: SW-620; test: Growth inhibition of human SW620 cells after 48 hrs; assay type: functional; conditions: SW-620, 48 h; method in brief: as §3
# [29] = tested on: SN12C; test: Growth inhibition of human SN12C cells after 48 hrs; assay type: functional; method in brief: as §3
# [30] = tested on: K562; test: Growth inhibition of human K562 cells after 48 hrs; assay type: functional; conditions: K562, 48 h; method in brief: as §2
# [31] = Growth inhibition of human UACC257 cells after 48 hrs; assay type: functional; conditions: UACC-257, 48 h; method in brief: as §3
# [32] = tested on: NCI-H322M; test: Growth inhibition of human NCI-H322M cells after 48 hrs; assay type: functional; method in brief: as §2
# [33] = tested on: IGROV-1; test: Growth inhibition of human IGROV1 cells after 48 hrs; assay type: functional; conditions: IGROV-1, 48 h; method in brief: as §2
# [34] = read-out: pLC50 (the source's name) (converted)
smiles,measurement,setting,value
COc1ccc(N(CC(=O)NCCC[Te]c2ccccc2)C(=O)CNC(=O)OC(C)(C)C)cc1,diameter of the inhibition zone (DIZ),[1],7 mm
same,diameter of the inhibition zone (DIZ),[2],0 mm
same,GI50,[3],1910 nM
same,TGI,[3]; read-out: pTGI (converted),3.89 µM
same,log K,[4],0.05
same,GI50,[5],447 nM
same,CC50,[5]; [34],7.59 µM
same,TGI,[5]; read-out: pTGI (converted),1860 nM
same,GI50,[6],2400 nM
same,CC50,[6]; [34],49 µM
same,TGI,[6]; read-out: pTGI (converted),6.46 µM
same,GI50,[7],3.55 µM
same,CC50,[7]; [34],45.7 µM
same,TGI,[7]; read-out: pTGI (converted),10.7 µM
same,GI50,[8],2190 nM
same,CC50,[8]; [34],11 µM
same,TGI,[8]; read-out: pTGI (converted),4.68 µM
same,GI50,[9],3.02 µM
same,LC50,[9],38.9 µM
same,TGI,[9]; read-out: pTGI (converted),7.41 µM
same,diameter of the inhibition zone (DIZ),[10],0 mm
same,GI50,[11],3.89 µM
same,LC50,[11],100 µM
same,TGI,[11]; read-out: pTGI (converted),10.7 µM
same,Retention_time,,1.548 min
same,diameter of the inhibition zone (DIZ),[12],12 mm
same,diameter of the inhibition zone (DIZ),[13],10 mm
same,GI50,[14],1700 nM
same,LC50,[14],> 100 µM
same,TGI,[14]; read-out: pTGI (converted),10 µM
same,GI50,[15],525 nM
same,CC50,[15]; [34],6.76 µM
same,TGI,[15]; read-out: pTGI (converted),2190 nM
same,GI50,[16],2570 nM
same,CC50,[16]; [34],56.2 µM
same,TGI,[16]; read-out: pTGI (converted),10.5 µM
same,diameter of the inhibition zone (DIZ),[17],12 mm
same,GI50,[18],2090 nM
same,CC50,[18]; [34],> 100 µM
same,TGI,[18]; read-out: pTGI (converted),5.62 µM
same,GI50,[19],3.02 µM
same,CC50,[19]; [34],100 µM
same,TGI,[19]; read-out: pTGI (converted),7.94 µM
same,GI50,[20],3.16 µM
same,CC50,[20]; [34],93.3 µM
same,TGI,[20]; read-out: pTGI (converted),10.5 µM
same,GI50,[21],1660 nM
same,CC50,[21]; [34],8.71 µM
same,TGI,[21]; read-out: pTGI (converted),3.8 µM
same,GI50,[22],2000 nM
same,CC50,[22]; [34],7.24 µM
same,TGI,[22]; read-out: pTGI (converted),3.8 µM
same,GI50,[23],2090 nM
same,CC50,[23]; [34],49 µM
same,TGI,[23]; read-out: pTGI (converted),6.46 µM
same,IC50,[24],5 µM
same,GI50,[25],2510 nM
same,CC50,[25]; [34],> 100 µM
same,TGI,[25]; read-out: pTGI (converted),6.61 µM
same,GI50,[26],3.02 µM
same,CC50,[26]; [34],> 100 µM
same,TGI,[26]; read-out: pTGI (converted),6.76 µM
same,IC50,[27],25 µM
same,GI50,[28],3.47 µM
same,CC50,[28]; [34],> 100 µM
same,TGI,[28]; read-out: pTGI (converted),14.5 µM
same,GI50,[29],2040 nM
same,LC50,[29],> 100 µM
same,TGI,[29]; read-out: pTGI (converted),5.01 µM
same,GI50,[30],5.5 µM
same,CC50,[30]; [34],> 100 µM
same,TGI,[30]; read-out: pTGI (converted),> 100 µM
same,GI50,[31],8.51 µM
same,CC50,[31]; [34],61.7 µM
same,TGI,[31]; read-out: pTGI (converted),24 µM
same,GI50,[32],2290 nM
same,CC50,[32]; [34],> 100 µM
same,TGI,[32]; read-out: pTGI (converted),6.61 µM
same,GI50,[33],2240 nM
same,CC50,[33]; [34],25.7 µM
same,TGI,[33]; read-out: pTGI (converted),5.37 µM
